Source: ChEMBL document CHEMBL3286337, “Synthesis, biological evaluation and structure-activity relationships of new phthalazinedione derivatives with vasorelaxant activity” (Eur J Med Chem, 2014)
pEC50: −log10 of the molar value. Calls of active or inactive are those of the source. The rule behind the calls is not given here.

Legend:
[1] = tested on: Aorta; assay: Vasorelaxant activity in Wistar rat endothelium-intact thoracic aortic rings assessed as inhibition of phenylephrine-induced contraction; assay type: functional, tissue-based
[2] = tested on: Aorta; assay: Vasorelaxant activity in Wistar rat endothelium-denuded thoracic aortic rings assessed as inhibition of phenylephrine-induced contraction; assay type: functional, tissue-based
[3] = tested on: Aorta; assay: Vasorelaxant activity in Wistar rat endothelium-denuded thoracic aortic rings assessed as inhibition of phenylephrine-induced contraction relative to endothelium-intact thoracic aortic rings in presence of 1 uM of acetylcholine; assay type: functional
[4] = tested on: Aorta; assay: Vasorelaxant activity in Wistar rat endothelium-intact thoracic aortic rings assessed as inhibition of phenylephrine-induced contraction at 200 uM; assay type: functional
[5] = tested on: Aorta; assay: Vasorelaxant activity in Wistar rat endothelium-denuded thoracic aortic rings assessed as inhibition of phenylephrine-induced contraction at 200 uM; assay type: functional, tissue-based
[6] = Cytotoxicity against rat A7r5 cells assessed as reduction of cell viability at 25 uM after 24 hrs by MTT assay; assay type: cell-based; settings: a7r5, 24 h
How it was run: (§1)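 A7r5 embryonic rat aorta smooth muscle cells seeded at 20 × 10^3/cm^2 and incubated overnight. Compounds added with DMSO (1%) for 24 h; untreated cells served as negative control. MTT solution (5 mg/ml in PBS) added, 2 h at 37 C, absorbance read at 540 nm. Viability = A(treatment)/A(negative control) × 100%. Mean ± S.E.M of at least 5 experiments.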

[7] = Cytotoxicity against rat A7r5 cells assessed as reduction of cell viability at 50 uM after 24 hrs by MTT assay; assay type: cell-based; settings: a7r5, 24 h; how it was run: as §1

SMILES	pEC50 [1]	pEC50 [2]	further results
Cn1c(=O)c2c(Cl)cccc2c(=O)n1CCN=[N+]=[N-]	5.39	4.88	
Cn1c(=O)c2c(Cl)cccc2c(=O)n1CCCN	5.07	4.52	inhibition (INH) [3]: 53.6%
Cn1c(=O)c2ccccc2c(=O)n1CCN			inhibition at 200 µM [4]: 50%; inhibition [5]: inactive
Cn1[nH]c(=O)c2cccc(Cl)c2c1=O			inhibition [4]: inactive; inhibition [5]: inactive
Cn1c(=O)c2c(Cl)cccc2c(=O)n1CCCN=[N+]=[N-]	5.63	4.93	
Cn1c(=O)c2ccccc2c(=O)n1CCN=[N+]=[N-]	5.00	4.80	
NNc1nncc2ccccc12 [HYDRALAZINE]	2.93	2.88	
Cn1c(=O)c2c(Cl)cccc2c(=O)n1CCCNC(=O)OC(C)(C)C	5.67	5.31	Activity [6]: Non-toxic; Activity [7]: Toxic
Cn1c(=O)c2cccc(Cl)c2c(=O)n1CCCNC(=O)OC(C)(C)C	5.32	4.74	Activity [6]: Non-toxic; Activity [7]: Toxic
Cn1c(=O)c2c(Cl)cccc2c(=O)n1CCBr	5.13	4.49	
Cn1c(=O)c2c(Cl)cccc2c(=O)n1CCCBr	5.18	4.57	
CN1C(=O)CN=C(c2ccccc2)c2cc(Cl)ccc21 [DIAZEPAM]	4.16	4.11	
Cn1c(=O)c2cccc(Cl)c2c(=O)n1CCN			inhibition at 200 µM [4]: 50%; inhibition [5]: inactive
Cn1c(=O)c2cccc(Cl)c2c(=O)n1CCCBr	5.47	5.17	
Cn1c(=O)c2ccccc2c(=O)n1CCCBr	5.51	4.81	
Cn1c(=O)c2cccc(Cl)c2c(=O)n1CCBr	5.10	4.70	
Cn1c(=O)c2ccccc2c(=O)n1CCCN			inhibition at 200 µM [4]: 50%; inhibition [5]: inactive
Cn1c(=O)c2cccc(Cl)c2c(=O)n1CCCN	4.35		inhibition [5]: inactive
Cn1c(=O)c2c(Cl)cccc2c(=O)n1CCNC(=O)OC(C)(C)C	5.60	5.25	Activity [6]: Non-toxic; Activity [7]: Toxic
Cn1[nH]c(=O)c2ccccc2c1=O			inhibition [4]: inactive; inhibition [5]: inactive
Cn1c(=O)c2cccc(Cl)c2c(=O)n1CCCN=[N+]=[N-]	5.37	5.13	Activity [6]: Non-toxic; Activity [7]: Toxic
Cn1c(=O)c2cccc(Cl)c2c(=O)n1CCNC(=O)OC(C)(C)C	5.46	4.88	Activity [6]: Non-toxic; Activity [7]: Toxic
Cn1c(=O)c2ccccc2c(=O)n1CCCNC(=O)OC(C)(C)C	5.40	4.63	
Cn1c(=O)c2ccccc2c(=O)n1CCCN=[N+]=[N-]	5.63	5.43	
Cn1c(=O)c2cccc(Cl)c2c(=O)n1CCN=[N+]=[N-]	5.20	4.88	
Cn1c(=O)c2c(Cl)cccc2c(=O)n1CCN	4.31		inhibition [5]: inactive
Cn1c(=O)c2ccccc2c(=O)n1CCNC(=O)OC(C)(C)C	5.61	4.84	
Cn1c(=O)c2ccccc2c(=O)n1CCBr	5.77	5.07	
Cn1[nH]c(=O)c2c(Cl)cccc2c1=O			inhibition [4]: inactive; inhibition [5]: inactive
Nc1cc(-c2ccncc2)c[nH]c1=O [INAMRINONE]	4.77	4.55	
